# High-throughput results as filed in PubChem BioAssay.
# Only some compounds are listed: those with a hit (about 1.9% of all), similar ones and a draw of the others.
# CHRM5 antagonist – antagonists of human muscarinic M5 receptor (CHRM5) | P08912 | CHO-hM5 cells, Fluo-8 calcium fluorescence, ACh EC80 | inhibition, % at 3 µM | 0.59% of 360,000 active | AID 624040;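 active = inhibition above a per-plate cutoff, the mean of that plate's test compounds plus 3 SD, cut at about 27% in these data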;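 also: 0% = acetylcholine EC80 with DMSO and 100% = DMSO without agonist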
# Target sequence (P08912 whole entry, looked up): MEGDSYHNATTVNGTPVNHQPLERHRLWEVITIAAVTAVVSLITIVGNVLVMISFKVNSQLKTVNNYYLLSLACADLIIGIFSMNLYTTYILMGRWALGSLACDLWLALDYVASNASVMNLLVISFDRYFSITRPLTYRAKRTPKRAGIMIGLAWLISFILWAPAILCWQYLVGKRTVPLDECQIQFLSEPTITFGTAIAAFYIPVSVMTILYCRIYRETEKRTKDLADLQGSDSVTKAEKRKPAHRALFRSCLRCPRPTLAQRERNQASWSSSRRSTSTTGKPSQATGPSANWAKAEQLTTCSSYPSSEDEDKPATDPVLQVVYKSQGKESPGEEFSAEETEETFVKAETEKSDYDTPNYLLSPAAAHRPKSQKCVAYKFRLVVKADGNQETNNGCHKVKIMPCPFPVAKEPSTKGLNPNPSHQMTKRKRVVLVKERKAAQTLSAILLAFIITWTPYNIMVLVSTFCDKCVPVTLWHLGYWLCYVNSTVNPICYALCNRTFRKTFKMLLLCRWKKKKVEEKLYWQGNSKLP
# CHRM4 agonist – agonists of human muscarinic M4 receptor (CHRM4). activation, % at 3 µM. AID 624127. P08173. CHO-K1 hM4/Gqi5, Fluo-8 calcium fluorescence; vehicle 0%, full acetylcholine response 100%. 0.14% of 360,000 active;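 active = activation above the run mean over all test wells plus 3 SD, cut at about 32% in these data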;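 also: peak over basal fluorescence ratio per well then scaled between controls; 0% = DMSO wells and 100% = acetylcholine at EC100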
# M4 antag – blocks acetylcholine activation of human M4 receptor | P08173 | CHO-hM4 cells, ACh EC80, Fluo-8 calcium fluorescence | inhibition, % at 3 µM | 0.73% of 360,000 active;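 active = inhibition above its plate's cutoff, the mean inhibition of sample wells plus 3 SD, cut at about 27% in these data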;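 also: 0% = acetylcholine EC80 with DMSO and 100% = DMSO without agonist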
# M5 ag – agonists of human muscarinic M5 receptor (CHRM5); CHO-K1 hM5 cells, Fluo-8 calcium fluorescence; 0% DMSO wells, 100% maximal acetylcholine response; 0.19% of 360,000 active; P08912; AID 624037; activation, % at 3 µM;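 active = activation above the run's mean over test compounds plus 3 SD, cut at about 23% in these data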;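 also: signal is peak over basal fluorescence ratio across the kinetic read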
# CHRM5 PAM – CHRM5 positive allosteric modulation. AID 624038. P08912. CHO-K1 hM5, Fluo-8 calcium, ACh EC20 PAM; 0% = ACh EC20, 100% = ACh EC100. 0.3% of 360,000 active. activation, % at 3 µM;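 active = activation above the run cutoff, the mean activation of all test compounds plus 3 SD, cut at about 18% in these data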
#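 Assay system: CHO-K1 hM5 cells / Incubation: Fluo-8 loading 80 min at 37 °C plus 30 min room temperature / Technique: Fluo-8 calcium dye fluorescence, kinetic read / Repeats: single replicate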
# CHRM4 PAM – potentiates acetylcholine response at human M4 receptor. CHO-K1 hM4/Gqi5, Fluo-8 calcium fluorescence, ACh EC20; 0% = ACh EC20, 100% = maximal ACh. P08173. 0.4% of 360,000 active. activation, % at 3 µM;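 active = activation above its plate's cutoff, the mean activation of sample wells plus 3 SD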
# The depositor's hits bear a star.
SMILES,CHRM5 antagonist,CHRM4 agonist,M4 antag,M5 ag,CHRM5 PAM,CHRM4 PAM
CCN(CC)C(=O)CSc1nc2ccccc2c(=O)n1OC(C)C,-15,-3,-9,4,23*,19
C/C=C(\C)C(=O)OC1[C@H](OC(C)=O)C2(CO)C(CC1(C)C)C1=CCC3C4(C)CCC(O[C@@H]5O[C@H](C(=O)O)[C@@H](O[C@@H]6O[C@H](CO)[C@@H](O)[C@H](O)[C@H]6O)[C@H](O)[C@H]5O[C@H]5O[C@H](CO)[C@@H](O)[C@H](O)[C@H]5O)[C@](C)(CO)C4CCC3(C)[C@]1(C)C[C@H]2O (stereo partly specified),82*,133*,91*,92*,-26,-19
COc1ccc(S(=O)(=O)Cc2ccc(C(=O)NCCCN(C)c3ccccc3)o2)cc1,8,7,28*,-3,0,-16
CCCCn1c(N)c(N(CCOC)C(=O)C2CCN(S(=O)(=O)c3ccc(C)cc3C)CC2)c(=O)[nH]c1=O,1,1,2,3,-2,24*
O=C(Cn1cnnn1)NCc1ccccc1,9,1,7,-1,-4,-1
O=C1c2ccccc2C(c2nnnn2Cc2ccccc2)N1Cc1ccco1 (stereo unspecified),11,0,-3,0,0,16
O=C(Nc1ccccc1C(=O)O)c1cccc(NC(=O)c2ccc(Br)o2)c1,-5,-1,-7,4,0,18*
COC(=O)c1ccccc1NC(=O)CNc1ccc(F)c(S(=O)(=O)N2CCOCC2)c1,3,9,-12,4,-8,-1
CS(=O)(=O)N1CCCC(c2nc(-c3ccc(S(=O)(=O)NCc4ccccc4)cc3)no2)C1 (stereo unspecified),29*,26,33*,12,-16,-28
CN(CC(=O)Nc1ccc(C#N)cc1)Cc1ccc(Cl)cc1,14,3,8,-1,-12,-14
O=S1(=O)CC(N2CCCC2)CN1Cc1ccccc1 (stereo unspecified),0,0,-6,-1,-1,-1
COc1ccc(N(S(=O)(=O)c2ccccc2)S(=O)(=O)c2ccccc2)c(N)c1,19,12,11,-2,-29,-5
CSc1cccc(CNC(=O)C2CCC(=O)N(CCCN3CCCC3=O)C2)c1 (stereo unspecified),-1,1,3,-5,-3,-2
CC(C)(CO)NS(=O)(=O)c1ccc2c(c1)C(=NO)c1cc(S(=O)(=O)NC(C)(C)CO)ccc1-2,-8,1,-3,0,11,21*
CCCCCCCCCCCCCCCC[n+]1ccc(/C=N/O)cc1,28*,1,14,-7,-17,-13
CCOC1=C2CN(S(=O)(=O)c3ccc(C)cc3)[C@H](c3ccccc3)C[C@@H]2N(S(=O)(=O)c2ccc(Br)cc2)[C@H](c2ccccc2)C1,0,0,-12,0,-1,4
CCCN(CCC)Cc1c(C(=O)N/N=C/c2ccco2)nnn1-c1nonc1N,27*,1,0,-4,-8,3
O=C(CCCN=C1NS(=O)(=O)c2ccccc21)OCC(=O)c1ccccc1,3,4,-11,7,-5,4
C#CCOCCOCCOCCNc1nc(N2CCN(C(=O)CCCCCCCCCCNC(=O)[C@@H](CCSC)n3cc(CCO)nn3)CC2)nc(N2CCN(C(=O)CCCCCCCCCCNC(=O)[C@@H]([C@H](C)O)n3cc(C)nn3)CC2)n1,27*,3,12,2,-8,-5
CC1CCCN(S(=O)(=O)c2ccc(Br)s2)C1 (stereo unspecified),-5,-1,4,-6,1,-1
CCCCNC(=O)C1c2ccccc2OCC(=O)N1Cc1ccccn1 (stereo unspecified),12,-1,-7,1,-7,2
COc1ccc(NC(=O)C2CCCN(CCCc3ccccc3)C2)cc1OCC(C)C (stereo unspecified),8,32,29*,-11,-2,-18
CCCCCC[N+](C)(C)CC/C=C1/c2ccccc2Sc2ccc(Cl)cc21,99*,-1,99*,-18,-33,-59
CCN(CC(=O)Nc1ccccc1OC)C(=O)c1ccc(N(C)S(=O)(=O)c2ccc(C)cc2)cc1,98*,19,-7,-8,-30,-4
CC(NC(=O)C1CCN(S(=O)(=O)c2cc([N+](=O)[O-])ccc2Cl)CC1)c1ccccc1 (stereo unspecified),-6,3,-5,-1,4,5
